# ERa coact inh – blocks coactivator binding to human estrogen receptor alpha | TR-FRET ER-alpha LBD / SRC-1 peptide, estradiol-bound | inhibition, % at 25.6 µM | AID 629 | hit rate 1.7% among 86,000 | P03372; in the data active = inhibition above about 50%;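 note: 0% = receptor plus peptide control and 100% = peptide only without receptor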
# Target sequence (P03372 whole entry, looked up, the tested form may be a part): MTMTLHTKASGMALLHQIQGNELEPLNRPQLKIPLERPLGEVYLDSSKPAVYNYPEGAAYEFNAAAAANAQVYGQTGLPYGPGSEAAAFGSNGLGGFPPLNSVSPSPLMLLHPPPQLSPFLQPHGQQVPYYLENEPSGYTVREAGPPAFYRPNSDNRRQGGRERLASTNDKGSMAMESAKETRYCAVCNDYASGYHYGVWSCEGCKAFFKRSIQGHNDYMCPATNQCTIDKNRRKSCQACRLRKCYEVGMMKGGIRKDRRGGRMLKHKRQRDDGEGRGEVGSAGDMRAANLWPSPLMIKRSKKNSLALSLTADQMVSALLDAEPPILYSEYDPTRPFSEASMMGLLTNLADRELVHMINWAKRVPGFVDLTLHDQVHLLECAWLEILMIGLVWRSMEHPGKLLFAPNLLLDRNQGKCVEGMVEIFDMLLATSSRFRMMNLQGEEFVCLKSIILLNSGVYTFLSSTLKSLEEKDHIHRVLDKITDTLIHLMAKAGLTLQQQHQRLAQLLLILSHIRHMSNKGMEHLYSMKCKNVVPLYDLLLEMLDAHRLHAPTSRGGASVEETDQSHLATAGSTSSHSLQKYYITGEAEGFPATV
# ERa coact pot – ER-alpha (human) coactivator binding potentiation; TR-FRET ERalpha-LBD/SRC-Cy5 coactivator binding, 2 h; 100 = basal binding, no effect; coactivator binding (% of control), % at 25.6 µM; hit rate 1.3% among 86,000; AID 639; in the data active = activity above about 200%;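 note: binding measured in presence of low estradiol as agonist stimulus; 0% = peptide alone without receptor and 100% = receptor with peptide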
# H69AR growth 86K – growth inhibitors of human H69AR lung tumor cells; H69AR lung tumor viability, ATP luminescence, 72 h; active compounds read low; viability, % at 10 µM; hit rate 6% among 85,000; AID 598;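 active = viability at or below 40%; inactive = viability above 40%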;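 note: multidrug resistant small cell line overexpressing MRP-1 efflux transporter; 100% = mean luminescence of untreated control wells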
# HUVEC inhibit – inhibitors of human endothelial cell proliferation; viability, % at 10 µM (by protocol); AID 648; HUVEC proliferation, CellTiter-Glo luminescence, 72 h; active compounds read low; hit rate 1.1% among 86,000;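 active = viability at or below 30%; inactive = viability above 30%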;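 note: 100% = median luminescence of DMSO-only cell control wells on each plate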
# Fibroblast inh – blocks proliferation of human lung fibroblasts. LL 47 human lung fibroblast viability, ATP luminescence; active compounds read low. viability, % at 10 µM. hit rate 1.1% among 85,000;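 active = viability at or below 50% in the single dose screen; inactive = viability above 50%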;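 note: compound exposure lasted 72 h before the ATP readout; 100% = median luminescence of untreated cell-only wells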
#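 Times – overnight cell rest, 72 h compound treatment at 37 °C · Test system – human lung fibroblast line LL 47, low passage · Amount – 1,150 cells in each well · Controls – cell-only wells, no compound · Doses – 0.1% DMSO in all compound wells · Measured by – CellTiter-Glo luminescence · Buffer or medium – IMEM plus 15% FBS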
# ERb SRC1 inh – blocks coactivator binding to human estrogen receptor beta; inhibition, % at 25.6 µM; hit rate 1.3% among 86,000; TR-FRET ER-beta LBD / SRC1-Cy5 peptide binding; receptor agonist-loaded with 1 µM estradiol; Q92731; AID 633;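 active = compounds whose percent inhibition of the receptor-coactivator binding signal exceeds about 50% in the single-dose screen, limit read from the data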;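 note: 0% = receptor plus peptide wells without compound and 100% = peptide-only wells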
# An asterisk follows results filed as active; · = not tested or not shown; [ ] = dose if it differs, or a comment. Most compounds without a hit are left out; they make up all but 9.2% or so of the library.
SMILES,ERa coact inh,ERa coact pot,H69AR growth 86K,HUVEC inhibit,Fibroblast inh,ERb SRC1 inh
Cc1cc2nc(C3CCN(CC4COc5ccccc5O4)CC3)[nH]c2cc1C (configuration not stated),-9,101,33*,5.9*,91,-7
COc1cc(OC)cc(OCC(O)Cn2ccnc2)c1 (configuration not stated),-5,111,97,98,97,-2
O=C(O)c1ccc(Cn2cc(Cl)cn2)cc1,6,116,101,91,100,1
Cc1cccc(-c2noc(CCCC(=O)N3CCOCC3)n2)c1,1,99,96,96,98,1
CCN(c1ccccc1)S(=O)(=O)c1cc(C(=O)O)ccc1C,76*,12,88,89,97,74*
COc1ccc(Cl)cc1NC(=O)NCCCl,11,115,92,92,100,13
Cc1c(C(=O)N2CCN(c3ccccn3)CC2)sc2ncnc(N3CCN(c4ccccc4)CC3)c12,2,207*[fluorescence artefact?],72,61,103,17
Clc1ccc(Cn2ncc3c(NCCN4CCOCC4)ncnc32)cc1,-10,99,101,100,113,-4
Cc1nc(SCC(=O)Nc2ccc(F)cc2)c2oc3ccccc3c2n1,11,149,91,72,89,23
CCOC(=O)c1c(C)oc2c1c(C=NCc1ccccn1)c(O)c1ccccc12,16,102,27*,48,92,15
CC1Cc2ccccc2N1C(=O)COC(=O)c1ccc(S(=O)(=O)N(C)C)cc1 (configuration not stated),-3,100,100,89,95,-5
O=C(CSc1ncnc2c1oc1ccccc12)N1CCN(c2ccccc2)CC1,22,136,84,88,105,11
Cc1cc(NC(=O)CSc2n[nH]c(CC(C)C)n2)no1,18,103,89,94,97,6
CCN(CC)C(=O)C1CC(=O)N(c2ccc(F)c(Cl)c2)C1 (configuration not stated),4,101,91,98,101,67*[fluorescence artefact?]
CC1(C)Cc2nc3sc4c(SCC(=O)NCc5ccco5)ncnc4c3cc2CO1,26,289*[fluorescence artefact?],26*,75,62,40
O=C(NC1C=CS(=O)(=O)C1)c1sc2ccccc2c1Cl (configuration not stated),-28,102,1.7*,73,76,-32
Cc1sc2nc(SCC(=O)N3CCOCC3)[nH]c(=O)c2c1C,3,94,64,101,105,5
O=C(CCl)N(c1ccc(Cl)cc1)c1c[nH]c2ccccc12,6,75,1.1*,3.9*,2.4*,10
COC(=O)[C@H](C)NC(=O)Nc1ccc(Oc2ccccc2)cc1,-2,112,93,97,104,-3
CCN(CC)C(=O)c1cnn(-c2ccccc2)c1NC(=O)c1ccccc1F,-5,106,99,98,93,-3
Cc1ccccc1/C=C1\CCCc2ccccc2C1=O,-8,148,84,92,86,-1
CC1CN(Cc2ccccc2Cl)CC(C)O1 (configuration not stated),12,118,97,98,97,5
CCOC(=O)Cc1csc(SCC(=O)Nc2sc3c(c2C(N)=O)CCC3)n1,92*[fluorescence artefact?],61,95,101,97,82*[fluorescence artefact?]
CCN1C(=S)SC(=O)C1=C1C=C(C)N(CCO)C(C)=C1,-22,244*[fluorescence artefact?],91,43,94,-2
COc1ccc(-n2c(SCC(=O)Nc3nccs3)nc3sc4c(c3c2=O)CCN(C)C4)cc1,51*,182,92,98,97,25
SMILES,ERa coact inh,ERa coact pot,H69AR growth 86K,HUVEC inhibit,Fibroblast inh,ERb SRC1 inh
CCn1c(SCc2nc3cc(OC)c(OC)cc3c(=O)[nH]2)nnc1-c1ccncc1,1,101,87,96,98,-3
COc1ccc(-c2nc3ccccc3[nH]2)cc1,17,110,45,64,64,10
Cc1ccc(NC(=O)c2c(O)c3ccccc3n(C)c2=O)nc1,19,76,13*,126,31*,30
C=CCOC(=O)C1=C(C)NC(SC)=C(C#N)C1c1ccc(OCC)cc1 (configuration not stated),3,117,39*,98,99,2
O=C(CNCCC1=CCCCC1)Nc1ccc(N2CCCCCC2)cc1,-3,84,0.2*,2.0*,23*,15
O=c1[nH]c2cc3c(cc2cc1CN(CCc1ccccc1)Cc1nnnn1C1CCCC1)OCCO3,2,123,36*,77,97,13

# Bioassay records from PubChem.
